High-throughput results from PubChem.
SENP1 inh: inhibitors of human SENP1 SUMO protease catalytic domain. inhibition, % at 10 µM. recombinant SENP1 catalytic domain, CyPet-SUMO1-YPet FRET cleavage. 360,000 compounds, 0.21% hits;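 active = inhibition at least 30% at 10 µM, raw YFP signal under a set limit, fluorescence ratio 0.5 to 1.5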;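 also: 0% = enzyme with DMSO and 100% = no enzyme wells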
Target sequence (Q9P0U3 419-644 limits assumed): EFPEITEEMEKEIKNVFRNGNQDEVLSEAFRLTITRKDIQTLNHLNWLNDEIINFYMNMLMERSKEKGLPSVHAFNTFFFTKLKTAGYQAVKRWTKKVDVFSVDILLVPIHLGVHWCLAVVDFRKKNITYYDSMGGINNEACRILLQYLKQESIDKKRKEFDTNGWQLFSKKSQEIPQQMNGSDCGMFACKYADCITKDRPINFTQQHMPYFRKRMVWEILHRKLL
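System: Recombinant human SENP1 catalytic domain, His6-tagged | Incubation: Enzyme reaction for 50 min at room temperature, dark | Medium: Tris pH 8 with BME, BSA, NP40 and catalase | Also added: 25 nM SUMO1 FRET substrate | Compound: 10 µM single point, 0.5% DMSO | Measured by: FRET fluorescence in CFP and YFP emission channels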
CSN deneddyl inh: inhibitors of human CSN-mediated cullin deneddylation. Q92905. Purified CSN, SCF-Nedd8-OG deneddylation, fluorescence polarization. inhibition, % at 12.5 µM. 360,000 compounds, 0.38% hits;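 active = pattern-corrected inhibition above about 35%, with an unprinted fluorescence ratio check between 0.5 and 1.5, limit read from the data, passing the limit was not always enough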;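 also: 0% = enzyme with substrate and 100% = substrate without enzyme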
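Detection – fluorescence polarization · System – HEK293T-derived human Csn5 enzyme · Controls – substrate-only high control, full reaction low control · Timing – 90 min, room temperature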
TPT1 inh: blocks Candida albicans tRNA 2'-phosphotransferase | recombinant caTPT1, FP RNA substrate dephosphorylation | inhibition, % at 5 µM | 300,000 compounds, 0.81% hits;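 active = inhibition above the mean of all tested compounds plus 3 SD, set per screening campaign, cut at about 24% in these data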;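 also: plate controls were DMSO alone for no effect and ferristatin control at 100 nM for full effect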
Rpn11 inh: inhibitors of human proteasome Rpn11; human 26S proteasome, Ub4-pepOG fluorescence polarization; 20S core pre-blocked with epoxomicin; AID 588493; inhibition, % at 20 µM; 360,000 compounds, 0.59% hits;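 active = inhibition at 20 µM, scaled to each plate's controls, above about 33%, limit read from the data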
ATG4B inhibitor: inhibitors of human ATG4B cysteine protease | Q9Y4P1 | ATG4B cleavage of LC3-PLA2, NBD-HPC fluorescence, 1 h | inhibition, % at 8.33 µM | 340,000 compounds, 0.51% hits | AID 504462; in the data active = inhibition above about 40%
Target sequence (Q9Y4P1 whole entry, looked up): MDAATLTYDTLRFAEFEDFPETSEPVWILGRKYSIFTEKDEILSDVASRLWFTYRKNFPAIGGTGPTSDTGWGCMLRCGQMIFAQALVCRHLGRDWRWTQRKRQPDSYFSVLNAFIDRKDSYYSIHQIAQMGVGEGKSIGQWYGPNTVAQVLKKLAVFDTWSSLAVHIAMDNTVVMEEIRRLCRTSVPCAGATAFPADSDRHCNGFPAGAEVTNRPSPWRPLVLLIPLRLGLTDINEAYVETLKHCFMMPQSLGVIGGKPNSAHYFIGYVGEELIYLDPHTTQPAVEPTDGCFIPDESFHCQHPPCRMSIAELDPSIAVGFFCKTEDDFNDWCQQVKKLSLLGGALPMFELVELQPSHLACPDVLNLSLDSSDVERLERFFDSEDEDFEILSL
HNF4A DNA FP: change in binding of human HNF4 alpha to DNA; HNF4a-FITC DNA binding, fluorescence polarization, 1 h; activity change, % at 10 µM; 360,000 compounds, 0.3% hits; AID 1224865; in the data active = activity change above about 30%, passing the limit was not always enough
SENP1 conf: SENP1 (human) inhibition, single concentration confirmation. 520 compounds, 34% hits. recombinant SENP1, CyPet-SUMO1-YPet FRET cleavage. inhibition, % at 10 µM. shares compounds with SENP1 inh; in the data active = inhibition mostly above about 35%, no sharp cut-off; inactive = mostly below about 32%;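 also: 0% = enzyme with DMSO and 100% = no enzyme control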
SENP1 kin conf: SENP1 (human) inhibition, kinetic confirmation; inhibition, % at 10 µM; recombinant SENP1, CyPet-SUMO1-YPet FRET kinetic cleavage; AID 651690; 520 compounds, 26% hits; shares compounds with SENP1 inh; in the data active = inhibition mostly above about 32%, no sharp cut-off; inactive = mostly below about 29%;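 also: 0% = DMSO with enzyme and 100% = no enzyme substrate only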
* = called active by the depositor; / = no result given. Most compounds without a hit are left out; they make up all but 2% or so of the library.

SMILES	SENP1 inh	CSN deneddyl inh	TPT1 inh	Rpn11 inh	ATG4B inhibitor	HNF4A DNA FP	SENP1 conf	SENP1 kin conf
O=C(OCc1ccc(O)cc1)c1c(-c2ccsc2)oc2ccc(N3CCOCC3)cc12	36*	-1	-2	7	-12	2	19	21
COc1ccccc1N1CC(C(=O)OCC(=O)c2c(N)n(C)c(=O)n(C)c2=O)CC1=O (stereo not given)	1	2	/	1	/	-2	/	/
O=C(NNC(=O)c1ccccc1Br)c1cnccn1	3	-4	/	2	1	-1	/	/
CSCCC(C(=O)NC(C)(C)C)n1c(-c2ccc3c(c2)OCO3)nc2ccccc21 (stereo not given)	-3	6	/	/	/	8	/	/
CS(=O)(=O)N(Cc1nc(-c2ccc(F)cc2)no1)c1ccccc1Cl	1	0	-2	7	-2	-2	/	/
COc1cccc(N=Cc2ccc(O)cc2O)c1	36*	-1	-6	-15	9	20	17	11
Cc1ccc(CNC(=O)CC(C)S(=O)(=O)c2ccc3c(c2)NC(=O)CS3)o1 (stereo not given)	36*	3	22	7	6	1	18	24*
CCOC(=O)c1cc2occc2n1Cc1ccc(F)cc1	-2	6	-2	6	-3	0	/	/
O=C(Nc1ccncc1)c1cc(C2CCCCN2C(=O)CCCc2ccccc2)on1 (stereo not given)	1	5	/	0	/	3	/	/
Cc1cc(Br)cn2c(Cc3ccccc3C(F)(F)F)c(-c3cccc(Br)c3)nc12	3	-1	/	/	/	-5	/	/
CCOc1ccccc1N=Nc1c(C)[nH]n(C(N)=S)c1=O	48*	-1	4	-21	-6	1	14	3
COc1ncc(-c2ccc(N3C(c4ccc([N+](=O)[O-])cc4)=Cc4ccccc4C3CC(C)=O)cc2)cn1 (stereo not given)	48*	2	/	/	/	5	18	11
O=C(CN1CCSC1=NCc1ccccc1)c1ccc(Cl)c(Cl)c1	40*	-11	1	10	-2	0	-13	-5
COc1cc(Nc2nc3c(N)cc(C(F)(F)F)cc3nc2-c2ccccc2)cc(OC)c1OC	46*	-2	/	7	-6	-3	2	3
C=CC[n+]1c(C)csc1Nc1ccc(C(=O)O)cc1	2	-5	-2	-4	-6	-1	/	/
O=C(O)CCCC(=O)Nc1cccc2cccnc12	34*	3	-7	-2	-6	3	2	-4
NC(=O)c1ccc(N=Cc2c(O)ccc3ccccc23)cc1	-58	5	0	19	-16	8	/	/
COc1cc(Cn2c3ccc(NC(=O)CC(C)C(F)(F)F)cc3c(=O)n2C)ccc1F (stereo not given)	31*	6	/	12	/	6	9	10
Cc1sc(Nc2ccc([N+](=O)[O-])cc2)nc1-c1c(C)n(C)n(-c2ccccc2)c1=O	38*	2	1	-3	-17	-2	19	14
CCOc1ccccc1NC(=O)c1cc(C(=O)c2cc(OC)ccc2O)coc1=N	46*	-4	14	23	-9	5	16	16
CCN(CC)CCOC(=O)c1ccc(N/C=C(/C#N)c2nc(-c3cccc(OC)c3)cs2)cc1	1	-2	9	-1	-6	5	/	/
O=C(Nc1cccc(-c2nc3cccnc3s2)c1)c1cccnc1Cl	2	4	0	1	-9	2	/	/
COc1ccccc1NC(=O)NC1CC(=O)N(c2ccc3c(c2)OCCO3)C1 (stereo not given)	1	2	-1	0	3	2	/	/
N#Cc1c(N)n(-c2ccccc2N)c2nc3ccccc3nc12	-40	7	7	12	-13	4	/	/
COc1ccccc1Nc1nnc(C)c(=O)[nH]1	1	0	-2	-2	-2	-2	/	/
SMILES	SENP1 inh	CSN deneddyl inh	TPT1 inh	Rpn11 inh	ATG4B inhibitor	HNF4A DNA FP	SENP1 conf	SENP1 kin conf
CN(C)C(=O)Nc1ccccc1CC[N+](=O)[O-]	1	-18	2	-2	4	1	/	/
CCOC(=O)C1=C(c2ccccc2)NC(=O)NC1c1cc(Cl)c(O)c(OC)c1 (stereo not given)	32*	2	4	4	-2	-6	30	23
COc1cc(S(=O)(=O)Nc2ccc3c(c2)C(=O)N(C)C3=O)ccc1NC(C)=O	54*	5	/	-2	-2	-2	41*	43*
Cc1ccc(-c2ccc(/C=N/n3cnnc3)o2)cc1	-2	1	0	-2	6	0	/	/
COc1cc(/C=N/n2c(SC)nnc(C(C)(C)C)c2=O)ccc1O	52*	-2	-2	-5	-15	2	12	8
CC(C)Oc1cccc(C(=O)NC(=S)Nc2ccc3c4c(cccc24)CC3)c1	37*	7	-10	/	-3	13	6	2
O=C1C=C(c2cccc(Cl)c2O)C[C@@H](c2ccc(Cl)cc2)C1	58*	3	/	5	1	-1	99*	76*
COc1cc(/C=C2\SC(=S)N(CCC(=O)NCCc3ccccc3)C2=O)cc(OC)c1OC	35*	6	1	9	-1	2	13	16
C=CCOCCN1C(=O)C2C(c3ccccc3)C=CC(c3ccccc3)C2C1=O (stereo not given)	66*	-4	-1	-10	-11	-1	76*	61*
Cn1c(N)c(C(=O)COC(=O)c2cc(-c3ccccc3)nc3ccccc23)c(=O)n(C)c1=O	/	/	-3	/	/	/	/	/
CC(C)C(NC(=O)C12CC3CC(CC(C3)C1)C2)C(=O)N/N=C/C1=C(N2CCOCC2)C(=C\c2ccc([N+](=O)[O-])cc2)/CC1 (stereo not given)	75*	5	1	29	0	1	24	7
O=[N+]([O-])c1ccc(Nc2ccccc2O)c([N+](=O)[O-])c1	50*	14	/	22	/	12	31	17
COc1ccc(S(=O)(=O)N2CCOCC2)cc1C(=O)Nc1ccc(N2CCCCCC2)cc1	1	0	/	12	-7	1	/	/
Cc1c(C=NNC(=O)c2ccc(Br)cc2)c2ccccn2c1C(=O)c1ccncc1	50*	6	/	24	-6	12	30	18
COC(=O)c1ccc(N/N=C/c2cc([N+](=O)[O-])cc(OC)c2O)cc1	49*	0	4	25	-2	-1	5	-1
